Screens from PubChem BioAssay.
STEP inh: STEP phosphatase inhibitors, primary screen, biochemical, fluorescence intensity, uHTS; inhibition, % at 20 µM; 360,000 tested, 0.25% active; recombinant STEP, OMFP fluorogenic substrate; Tyrosine-protein phosphatase non-receptor type 5 (Homo sapiens), P54829;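 active means inhibition at 20 µM, scaled per plate between control wells, above about 37%, limit read from the data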;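 further: 0% = DMSO with enzyme and substrate and 100% = substrate only without enzyme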
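System: STEP (striatal-enriched tyrosine phosphatase) enzyme, cell-free; medium: Bis-Tris pH 6.0 buffer with DTT, detergent; dosing: 20 µM, 1% DMSO; times: reaction 20 min, ambient temperature; detection: fluorescence, 480/540 nm; read-out basis: normalized % inhibition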
SUMO1-SIM PPI: modulators of SUMO1 protein-protein interactions, primary screen, biochemical, uHTS; Small ubiquitin-related modifier 1 (Homo sapiens), P63165; SUMO1 binding to a labelled peptide, TR-FRET, 1 h; inhibition, % at 20 µM; 360,000 tested, 0.33% active; AID 602429, 2012; in the data active means inhibition above about 37%
Target sequence (P63165 whole entry, looked up): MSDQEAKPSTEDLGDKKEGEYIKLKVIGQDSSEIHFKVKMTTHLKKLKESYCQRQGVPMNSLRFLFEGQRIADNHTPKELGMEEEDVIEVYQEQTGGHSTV
LMPTP block: LMPTP phosphatase inhibitors, primary screen, biochemical, fluorescence intensity, uHTS | 360,000 tested, 0.22% active | Low molecular weight phosphotyrosine protein phosphatase (Homo sapiens), P24666 | inhibition, % at 20 µM | recombinant LMPTP-A, OMFP fluorogenic substrate;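 active means compounds that cut the enzyme signal by at least half of the control window in the single-dose screen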;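 further: plate controls were DMSO wells with enzyme plus substrate for no effect and substrate without enzyme for full effect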
Target sequence (P24666 whole entry, looked up): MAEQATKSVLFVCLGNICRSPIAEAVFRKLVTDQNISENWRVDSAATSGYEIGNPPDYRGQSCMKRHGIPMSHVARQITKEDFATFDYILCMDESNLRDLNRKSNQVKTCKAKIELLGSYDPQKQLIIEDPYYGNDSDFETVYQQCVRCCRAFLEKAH
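Assay system: LMPTP-A enzyme. Input: 0.625 nM LMPTP-A final. Probe or stimulus: 400 µM OMFP. Compound dosing: single 20 µM dose. Schedule: 50 min dark incubation at room temperature. Detection: fluorescence intensity of OMFP turnover product. Read-out: percent inhibition versus substrate-only and uninhibited controls. Benchmarks: no-enzyme low control, uninhibited high control.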
Scp-1 inhibitor: Scp-1 phosphatase inhibitors, primary screen, biochemical, colorimetric, uHTS | inhibition, % at 20 µM | 340,000 tested, 0.88% active | Recombinant Scp1, phosphopeptide, malachite green phosphate absorbance;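 active means inhibition above about 50% at 20 µM, limit read from the data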;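 further: plate controls were DMSO wells with enzyme for no effect and wells lacking enzyme for full effect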
Target sequence (Q9GZU7 76-261 limits assumed): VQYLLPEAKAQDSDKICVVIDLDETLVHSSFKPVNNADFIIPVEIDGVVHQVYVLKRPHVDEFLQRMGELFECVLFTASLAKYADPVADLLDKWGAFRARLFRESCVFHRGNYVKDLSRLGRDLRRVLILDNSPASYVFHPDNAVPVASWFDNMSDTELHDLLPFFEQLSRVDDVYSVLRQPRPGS
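Test system: SCP-1 catalytic domain; Buffer or medium: Acidic Tris acetate buffer with magnesium and detergent; Also added: Phosphorylated 17-residue peptide substrate; Compound: single 20 µM dose, 1% DMSO; Schedule: enzyme reaction 45 min at room temperature, colour 5 min, stabilisation 30 min; Signal: Phosphate-binding colour reagent, absorbance read at 630 nm.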
DNMT1 block: human DNMT1 methyltransferase inhibitors, primary screen, biochemical, molecular beacon, fluorescence, HinP1I cleavage, uHTS | inhibition (reported as % activation of signal), % at 10 µM | 360,000 tested, 0.83% active | DNA (cytosine-5)-methyltransferase 1 (Homo sapiens), P26358; in the data active means inhibition above about 50%
Starred values were filed as active, the others as inactive; . = no result given; ! = a repeat was not active. Compounds with a hit are over-represented: about 1.7% of the library has one in this group of screens.

SMILES | STEP inh | SUMO1-SIM PPI | LMPTP block | Scp-1 inhibitor | DNMT1 block
CCN1/C(=C/c2ccc3ccccc3[n+]2CC)C=Cc2ccccc21 | 23.7 | 19.5 | 46.4 | 104.2* | 40.0
COc1cc2c3c(cccc3c1)C(=O)N(CCN1CCCC1)C2=O | -2.0 | -30.3 | 20.6 | . | 73.4*
Cc1ccc(NC2CCCCC2NS(=O)(=O)c2ccc(Cl)cc2)cc1 (stereo unspecified) | -1.5 | -2.6 | 0.9 | 0.7 | -2.7
CC1=C(C#N)C(Nc2cc(C)ccn2)(C(F)(F)F)C(=O)N1 (stereo unspecified) | 0.5 | 0.6 | -0.4 | -20.1 | -1.7
COCCN(CC(=O)Nc1cccc(C)c1C)C(=O)c1cc2c(s1)CCC2 | 9.2 | 9.4 | 5.4 | 61.1* | 39.3
CC1(C)C[C@H](O)[C@]2(CO)CC[C@]3(C)C(=CCC4[C@@]5(C)CC[C@H](O)C(C)(C)C5CC[C@]43C)[C@@H]2C1 (stereo partly specified) | 0.6 | 0.9 | 0.3 | -1.3 | -20.1
Cc1cc(C)c(S(=O)(=O)Nc2nccs2)c(C)c1 | -1.3 | 42.5* | -0.6 | -9.6 | 0.9
O=C(O)c1cc(=S)nc[nH]1 | -3.5 | 21.2 | -2.3 | 0.5 | 1.4
COC(=O)[C@]1(Cc2ccccc2)N[C@H](CN(C)S(=O)(=O)c2ccc(C(C)(C)C)cc2)[C@@H]2C(=O)N(C)C(=O)[C@@H]21 | -2.3 | 3.5 | 2.4 | -10.9 | -3.3
CNc1nc(-c2cccc(C(=O)N(C)C)c2)cn2ccnc12 | -1.4 | -0.8 | -6.5 | . | 4.7
Cc1ccc(/C=C2\SC(=S)N(/N=C/c3cc([N+](=O)[O-])ccc3O)C2=O)o1 | 17.2 | 45.3* | 52.8* | 57.0* | 83.0*
CC(C)c1ccc(S(=O)(=O)N2CCN(CC(=O)c3ccc(O)c(O)c3)CC2)cc1 | 1.8 | -3.0 | 67.8* | . | 3.6
O=C(Cc1ccc(Cl)cc1)Nc1ccc(Br)cn1 | 0.7 | 15.5 | 0.3 | -4.0 | -0.7
O=C(NCC1CCCO1)c1ccccc1 (stereo unspecified) | 0.3 | 1.1 | -0.6 | -3.6 | 1.6
CSc1nc(SCC(=O)O)c2sc3nc(-c4ccccc4)c4c(c3c2n1)CCC4 | 97.0* | 100.7* | 94.7* | 60.2* | 96.8*
COc1ccc(NC(=S)Nc2ccc3nsnc3c2)cc1 | 6.3 | 58.0* | 10.2 | 14.3 | 64.3*
COc1ccc(C(=O)Oc2ccc(/C=N/NC(=O)c3ccccc3OC)cc2[N+](=O)[O-])cc1 | 0.5 | -3.9 | 0.5 | 0.6 | 16.8
COc1cc(NC(=O)CSc2ncnc3sc4c(c23)CCCC4)c(C(=O)O)cc1OC | 96.3* | 9.1 | -1.6 | -3.8 | 0.9
O=C(CN1C(=O)/C(=C/c2ccccc2F)SC1=S)NC1C=CS(=O)(=O)C1 (stereo unspecified) | 14.5 | -1.3 | 26.7 | 17.0 | 53.6*
COc1ccc(NC(=O)C(=O)N/N=C\c2ccc(CNC(=O)C(=O)Nc3ccc(C)c(C)c3)o2)c(OC)c1 | . | . | . | 68.1* | .
CCc1ccccc1OCC(=O)Nc1ccc(N2CCCC2)cc1C | -0.3 | -39.4 | 5.2 | 1.3 | 53.3*
C/C(CC1CC(COCC(C)C)OC1=O)=N\Nc1nc(-c2ccccc2)cs1 (stereo unspecified) | -0.4 | 2.2 | 1.1 | -3.8 | -17.6
Cc1nc2ccc3nc(NC(=O)c4ccco4)sc3c2s1 | 3.6 | 54.5* | 0.3 | 25.1 | 6.3
Cc1ccc2nc3c(cc(C(=O)NCc4ccccc4)c(=N)n3CCCn3ccnc3)c(=O)n2c1 | -0.1 | -24.1 | 56.6* | 2.5 | 12.8
Cc1ccc(/C=C2\C(=N)N3N=C(CC(=O)N4CCCCC4)SC3=NC2=O)cc1 | 0.9 | -1.4 | -0.8 | -1.4 | 0.9
O=C(CNC(=O)C12CC3CC(CC(C3)C1)C2)OCc1ccc(F)cc1Cl | 1.5 | 1.5 | 0.0 | -4.8 | 0.6
C=CCn1c2ccccc2c(=O)c2cc(C#Cc3cc(OC)cc(OC)c3)ccc21 | 0.4 | -90.5 | 5.7 | 52.2* | -1.8
